Assay results reported in ChEMBL document CHEMBL4665801, “Pyrazole-Based Lactate Dehydrogenase Inhibitors with Optimized Cell Activity and Pharmacokinetic Properties” (J Med Chem, 2020).
Active and inactive are the calls of the source. How the calls were made is not given here.

Columns and labels:
[1] = biological target: T1, L-lactate dehydrogenase A chain (Homo sapiens, UniProt P00338); test: Inhibition of GS[HiBiT]GS-tagged LDHA (unknown origin) expressed in HEK-293T cells measured after 1 hr by […]; assay type: cell-based
Outline: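 HEK293T cells were transiently transfected for 24 h with CMV-driven LDHA carrying a C-terminal GS[HiBiT]GS tag, then reseeded at 2500 cells/well in DPBS with Ca/Mg and 1 g/L glucose. […] Cells were lysed with NP40, and 11S (100 nM final) plus furimazine was added.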

[2] = biological target: T1, L-lactate dehydrogenase A chain; test: Inhibition of LDHA in human A673 cells assessed as decrease in lactate production incubated for 2 hrs by lactate oxidase-coupled fluorescence based assay; assay type: cell-based
Sus scrofa = organism: Sus scrofa; test: Inhibition of porcine heart MDH using malic acid as substrate preincubated for 10 mins followed by substrate addition and measured after 5 mins by resazurin based fluorescence based assay; conditions: time 15.0 min
[3] = biological target: L-lactate dehydrogenase B chain (Homo sapiens) (UniProt P07195); test: Inhibition of recombinant human LDHB using sodium pyruvate as substrate preincubated for 5 mins followed by diaphorase/resazurin addition and measured after 20 mins by fluorescence based assay
[4] = biological target: T1, L-lactate dehydrogenase A chain; test: Inhibition of recombinant human LDHA using sodium pyruvate as substrate preincubated for 5 mins followed by diaphorase/resazurin addition and measured after 20 mins by fluorescence based assay
A673 = test: Cytotoxicity against human A673 cells assessed as reduction in cell viability after 48 hrs by CellTiter-Glo assay; assay type: functional, cell-based; conditions: A673, 48 h
[5] = biological target: T1, L-lactate dehydrogenase A chain; test: Inhibition of LDHA in human MIA PaCa-2 cells assessed as decrease in lactate production incubated for 2 hrs by lactate oxidase-coupled fluorescence based assay; assay type: cell-based
MIA PaCa-2 = test: Cytotoxicity against human MIA PaCa-2 cells assessed as reduction in cell viability after 48 hrs by CellTiter-Glo assay; assay type: functional, cell-based; conditions: MIA PaCa-2, 48 h
[6] = Terminal half life in CD-1 mouse at 10 mg/kg, iv and measured up to 24 hrs by LC/MS-MS analysis; assay type: ADME, organism-based; conditions: in vivo
Outline: (§1)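 Male CD1 mice, about 6–8 weeks old and 20–30 g, received 10 mg/kg IV in 0.1 M NaOH in PBS adjusted to pH 7–8.5, made fresh on the day of dosing. Three mice per cohort. Blood was taken from the dorsal metatarsal vein at 5, 15, 30 min and 1, 2, 4, 8, 12, 24 h into heparin tubes. Plasma was spun at 4 °C, stored at –75 °C and analysed by LC–MS/MS. For IV dosing Cmax = C0.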

[7] = Terminal half life in CD-1 mouse at 50 mg/kg, po and measured up to 24 hrs by LC/MS-MS analysis; assay type: ADME, organism-based; conditions: in vivo
Outline: (§2)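 Male CD1 mice, about 6–8 weeks old and 20–30 g, were dosed PO at 40 or 50 mg/kg in 0.1 M NaOH in PBS, pH 7–8.5, prepared the same day. Three mice per cohort. Plasma was spun at 4 °C, frozen at –75 °C and quantified by LC–MS/MS.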

[8] = Cmax in CD-1 mouse at 50 mg/kg, po and measured up to 24 hrs by LC/MS-MS analysis; assay type: ADME, organism-based; design: route oral, dose 50 mg/kg, time <=24; conditions: in vivo
Outline: as §2, with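 “cohort. Dorsal metatarsal vein blood was collected into heparin at 15, 30 min and 1, 2, 4, 8, 12, 24 h.” for “cohort.”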

[9] = Oral bioavailability in CD-1 mouse at 50 mg/kg and measured up to 24 hrs by LC/MS-MS analysis; assay type: ADME, organism-based; conditions: in vivo
Outline: as §2, with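 “cohort. Dorsal metatarsal vein blood was collected into heparin at 15, 30 min and 1, 2, 4, 8, 12, 24 h.” for “cohort.”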

[10] = AUClast in CD-1 mouse at 10 mg/kg, iv and measured up to 24 hrs by LC/MS-MS analysis; assay type: ADME, organism-based; design: route intravenous, dose 10 mg/kg, time <=24; conditions: in vivo; outline: as §1
[11] = Volume of distribution at steady state in CD-1 mouse at 10 mg/kg, iv and measured up to 24 hrs by LC/MS-MS analysis; assay type: ADME, organism-based; conditions: in vivo; outline: as §1
[12] = AUClast in CD-1 mouse at 50 mg/kg, po and measured up to 24 hrs by LC/MS-MS analysis; assay type: ADME, organism-based; design: route oral, dose 50 mg/kg, time <=24; conditions: in vivo
Outline: as §2, with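 “cohort. Dorsal metatarsal vein blood was collected into heparin at 15, 30 min and 1, 2, 4, 8, 12, 24 h.” for “cohort.”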

[13] = Cmax in CD-1 mouse at 10 mg/kg, iv and measured up to 24 hrs by LC/MS-MS analysis; assay type: ADME, organism-based; design: route intravenous, dose 10 mg/kg, time <=24; conditions: in vivo; outline: as §1

Chain of L-lactate dehydrogenase B chain (Homo sapiens) (P07195 2-334 limits assumed): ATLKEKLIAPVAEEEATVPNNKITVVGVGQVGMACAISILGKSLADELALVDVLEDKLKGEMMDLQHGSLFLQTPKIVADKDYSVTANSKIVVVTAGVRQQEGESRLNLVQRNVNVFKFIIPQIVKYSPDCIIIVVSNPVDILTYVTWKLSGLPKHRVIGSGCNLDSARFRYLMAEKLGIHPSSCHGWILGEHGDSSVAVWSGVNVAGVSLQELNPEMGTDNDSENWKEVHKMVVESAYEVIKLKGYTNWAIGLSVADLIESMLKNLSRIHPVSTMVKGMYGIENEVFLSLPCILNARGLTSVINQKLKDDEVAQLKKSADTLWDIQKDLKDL

| Compound | IC50 [1] [nM] | IC50 [2] [nM] | inhibition (Sus scrofa) | inhibition [3] | IC50 [4] [nM] | IC50 (A673) [nM] | IC50 [5] [nM] | IC50 (MIA PaCa-2) [nM] | beta t1/2 [6] [h] | IC50 ([2]; a673) [nM] | IC50 ([5]; mia paca-2) [nM] | beta t1/2 [7] [h] | Cmax [8] [ng/mL] | F [9] [%] | AUClast [10] [ng·h/mL] | Vdss [11] [L/kg] | AUClast [12] [ng·h/mL] | Cmax [13] [ng/mL] |
| --- | --- | --- | --- | --- | --- | --- | --- | --- | --- | --- | --- | --- | --- | --- | --- | --- | --- | --- |
| Cn1cc(C#Cc2cc(-c3nn(-c4nc(C(=O)O)cs4)c(CC4CC4)c3Cc3ccc(S(N)(=O)=O)c(F)c3)ccc2F)cn1 | 189 | 1600 | inactive | Active | 9 | 593 | 1140 | 619 | – | – | – | – | – | – | – | – | – | – |
| NS(=O)(=O)c1ccc(Cc2c(-c3ccc(F)c(C#CC(F)F)c3)nn(-c3nc(C(=O)O)cs3)c2CC2CC2)cc1F | 163 | 937 | inactive | Active | 15 | 1480 | 741 | 1330 | – | – | – | – | – | – | – | – | – | – |
| NS(=O)(=O)c1ccc(Cc2c(-c3cccc(-c4ccccc4)c3)nn(-c3nc(C(=O)O)cs3)c2C2CC2(F)F)cc1 (configuration not stated) | 2530 | 1860 | inactive | Active | 36 | 24400 | 4760 | 17700 | – | – | – | – | – | – | – | – | – | – |
| NS(=O)(=O)c1ccc(Cc2c(-c3cccc(-c4ccccc4)c3)nn(-c3nc(C(=O)O)cs3)c2CC2CC2)cc1 | – | – | – | – | – | – | – | – | 0.85 | – | – | – | – | – | – | – | – | – |
| Cc1cnc(C#Cc2cccc(-c3nn(-c4nc(C(=O)O)cs4)c(CC4CC4)c3Cc3ccc(S(N)(=O)=O)c(F)c3)c2)s1 | 90 | 527 | inactive | Active | 17 | 309 | 487 | 360 | – | – | – | – | – | – | – | – | – | – |
| CC(C)(C)C#Cc1cc(-c2nn(-c3nc(C(=O)O)cs3)c(CC3CC3)c2Cc2ccc(S(N)(=O)=O)c(F)c2)ccc1F | 75 | 141 | inactive | Active | 16 | 935 | 137 | 845 | – | – | – | – | – | – | – | – | – | – |
| Cc1nc(C#Cc2cccc(-c3nn(-c4nc(C(=O)O)cs4)c(CC4CC4)c3Cc3ccc(S(N)(=O)=O)c(F)c3)c2)cs1 | 101 | – | inactive | Active | 13 | 347 | – | 471 | – | 1170 | 1180 | – | – | – | – | – | – | – |
| NS(=O)(=O)c1ccc(Cc2c(-c3cccc(C#CC4CCCC4)c3)nn(-c3nc(C(=O)O)cs3)c2CC2CC2)cc1F | 89 | 298 | inactive | Active | 47 | 419 | 281 | 377 | – | – | – | – | – | – | – | – | – | – |
| NS(=O)(=O)c1ccc(Cc2c(-c3cccc(C#Cc4ccc(C(F)F)s4)c3)nn(-c3nc(C(=O)O)cs3)c2CC2CC2)cc1F | 134 | 345 | inactive | Active | 154 | 528 | 286 | 528 | – | – | – | – | – | – | – | – | – | – |
| NS(=O)(=O)c1ccc(Cc2c(-c3ccc(F)c(C#CCCO)c3)nn(-c3nc(C(=O)O)cs3)c2CC2CC2)cc1F | 577 | 2480 | inactive | Active | 3 | 1800 | 1660 | 1330 | – | – | – | – | – | – | – | – | – | – |
| C#Cc1cc(-c2nn(-c3nc(C(=O)O)cs3)c(CC3CC3)c2Cc2ccc(S(N)(=O)=O)c(F)c2)ccc1F | 253 | 902 | inactive | Active | 9 | 4350 | 660 | 4020 | – | – | – | – | – | – | – | – | – | – |
| NS(=O)(=O)c1ccc(Cc2c(-c3ccc(F)c(C#Cc4cccs4)c3)nn(-c3nc(C(=O)O)cs3)c2CC2CC2)cc1F | 89 | 438 | inactive | Active | 32 | 265 | 307 | 268 | – | – | – | – | – | – | – | – | – | – |
| NS(=O)(=O)c1ccc(Cc2c(-c3cccc(-c4ccccc4)c3)nn(-c3nc(C(=O)O)cs3)c2C2(C(F)(F)F)CC2)cc1 | 303 | 20200 | inactive | Active | 4100 | > 30000 | 12800 | > 30000 | – | – | – | – | – | – | – | – | – | – |
| NS(=O)(=O)c1ccc(Cc2c(-c3ccc(F)c(C#CC4CCC4)c3)nn(-c3nc(C(=O)O)cs3)c2CC2CC2)cc1F | 133 | 378 | inactive | Active | 23 | 593 | 428 | 573 | – | – | – | – | – | – | – | – | – | – |
| NS(=O)(=O)c1ccc(Cc2c(-c3cccc(-c4ccccc4)c3)nn(-c3nc(C(=O)O)cs3)c2CC2CC2(F)F)cc1 (configuration not stated) | 501 | 1420 | inactive | Active | 25 | 4640 | 1720 | 10700 | – | – | – | – | – | – | – | – | – | – |
| N#CC#Cc1cc(-c2nn(-c3nc(C(=O)O)cs3)c(CC3CC3)c2Cc2ccc(S(N)(=O)=O)c(F)c2)ccc1F | 474 | 4010 | inactive | Active | 15 | > 30000 | 4400 | > 30000 | – | – | – | – | – | – | – | – | – | – |
| NS(=O)(=O)c1ccc(Cc2c(-c3ccc(F)c(C#CC4CC4)c3)nn(-c3nc(C(=O)O)cs3)c2CC2CC2)cc1F | 100 | 695 | inactive | Active | 9 | 132 | 554 | 323 | – | – | – | – | – | – | – | – | – | – |
| Cc1cc(C#Cc2cccc(-c3nn(-c4nc(C(=O)O)cs4)c(CC4CC4)c3Cc3ccc(S(N)(=O)=O)c(F)c3)c2)c(C)s1 | 299 | 161 | inactive | Active | 235 | 716 | 218 | 810 | – | – | – | – | – | – | – | – | – | – |
| Cc1ccc(C#Cc2cccc(-c3nn(-c4nc(C(=O)O)cs4)c(CCC4CC4)c3Cc3ccc(S(N)(=O)=O)c(F)c3)c2)s1 | 152 | 174 | inactive | Active | 117 | 187 | 172 | – | 5.8 | – | – | 3.7 | 6850 | 42 | 9600 | 1.47 | 20030 | 58200 |
| Cc1cc(C#Cc2cccc(-c3nn(-c4nc(C(=O)O)cs4)c(CCC4CC4)c3Cc3ccc(S(N)(=O)=O)c(F)c3)c2)c(C)s1 | 299 | 162 | inactive | Active | 487 | 402 | 188 | 402 | – | – | – | – | – | – | – | – | – | – |
| CCC#Cc1cc(-c2nn(-c3nc(C(=O)O)cs3)c(CC3CC3)c2Cc2ccc(S(N)(=O)=O)c(F)c2)ccc1F | 112 | 487 | inactive | Active | 14 | 716 | 470 | 662 | – | – | – | – | – | – | – | – | – | – |
| Cc1ccc(C#Cc2cc(-c3nn(-c4nc(C(=O)O)cs4)c(CC4CC4)c3Cc3ccc(S(N)(=O)=O)c(F)c3)ccc2F)o1 | 79 | 544 | inactive | Active | 47 | – | 547 | – | 5.1 | – | – | 10.7 | 1260 | 106 | 2320 | 10.3 | 13520 | 4770 |
